Experimental data reported in ChEMBL document CHEMBL1152892, “Synthesis and biological evaluation of 3,6-disubstituted [1,2,4]triazolo[3,4-b][1,3,4]thiadiazole derivatives as a novel class of potential anti-tumor agents” (Eur J Med Chem, 2009).
Blank lines part the entries; values can stand above or below the molecule they belong to. Activity calls are given as the source filed them. The calls are words filed in the database; no cut-off is given here.

How the values were obtained:
[1] = Inhibition of CDK4/Cyclin D
[2] = target: Cyclin-dependent kinase 2 (Homo sapiens, UniProt P24941); experiment: Inhibition of CDK2/Cyclin A
[3] = target: Cyclin-dependent kinase 1/cyclin B1 (Homo sapiens, UniProt P06493); experiment: Inhibition of CDK1/Cyclin B; assay type: protein-complex assay
[4] = test system: CCRF-CEM; experiment: Cytotoxicity against human CCRF-CEM cells after 48 hrs by sulforhodamine B assay; assay type: functional
Outline: (§1)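 NCI human tumor panel. Cells in RPMI 1640 with 5% FBS and 2 mM L-glutamine, 5000–40,000 cells/well by growth characteristics, 24 h preincubation at 37 °C. Compound added at time zero at five 10-fold dilutions, top concentration agent-dependent. Incubated 48 h (5% CO2, 100% humidity), then sulforhodamine B stain and plate-reader OD. GI50 and TGI are the concentrations giving 50% and total growth inhibition, in µM.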

[5] = test system: UACC-62; experiment: Cytotoxicity against human UACC62 cells after 48 hrs by sulforhodamine B assay; assay type: functional; settings: for GI50: UACC-62, 48 h; outline: as §1
[6] = test system: LOX IMVI; experiment: Cytotoxicity against human LOXIMVI cells after 48 hrs by sulforhodamine B assay; assay type: functional; outline: as §1
[7] = test system: SF-539; experiment: Cytotoxicity against human SF539 cells after 48 hrs by sulforhodamine B assay; assay type: functional; settings: for GI50: SF-539, 48 h; outline: as §1
[8] = test system: NCI-H226; experiment: Cytotoxicity against human NCI-H226 cells after 48 hrs by sulforhodamine B assay; assay type: functional; settings: for GI50: NCI-H226, 48 h; outline: as §1
[9] = test system: A498; experiment: Cytotoxicity against human A498 cells after 48 hrs by sulforhodamine B assay; assay type: functional; settings: for GI50: A498, 48 h; outline: as §1
[10] = test system: HOP-62; experiment: Cytotoxicity against human HOP62 cells after 48 hrs by sulforhodamine B assay; assay type: functional; settings: for GI50: HOP-62, 48 h; outline: as §1
[11] = test system: HCT-116; experiment: Cytotoxicity against human HCT116 cells after 48 hrs by sulforhodamine B assay; assay type: functional; settings: for GI50: HCT-116, 48 h; outline: as §1
[12] = test system: ACHN; experiment: Cytotoxicity against human ACHN cells after 48 hrs by sulforhodamine B assay; assay type: functional; outline: as §1
[13] = test system: KM12; experiment: Cytotoxicity against human KM12 cells after 48 hrs by sulforhodamine B assay; assay type: functional; settings: for GI50: KM12, 48 h; outline: as §1
[14] = test system: HCC 2998; experiment: Cytotoxicity against human HCC2998 cells after 48 hrs by sulforhodamine B assay; assay type: functional; outline: as §1
[15] = test system: CAKI-1; experiment: Cytotoxicity against human Caki1 cells after 48 hrs by sulforhodamine B assay; assay type: functional; settings: for GI50: CAKI-1, 48 h; outline: as §1
[16] = test system: OVCAR-3; experiment: Cytotoxicity against human OVCAR-3 cells after 48 hrs by sulforhodamine B assay; assay type: functional; settings: for GI50: OVCAR-3, 48 h; outline: as §1
[17] = test system: OVCAR-4; experiment: Cytotoxicity against human OVCAR4 cells after 48 hrs by sulforhodamine B assay; assay type: functional; outline: as §1
[18] = test system: TK-10; experiment: Cytotoxicity against human TK10 cells after 48 hrs by sulforhodamine B assay; assay type: functional; settings: for GI50: TK-10, 48 h; outline: as §1
[19] = test system: MCF7; experiment: Antitumor activity against human MCF7 cells assessed as cell growth at 10 uM after 48 hrs by sulforhodamine B assay; assay type: functional; settings: MCF7, 48 h, read-out: Activity
Outline: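 NCI primary screen, single concentration 10^-5 M against MCF7, NCI-H460 and SF-268. Cells in RPMI 1640 with 5% FBS and 2 mM L-glutamine, seeded at 5000–40,000 cells/well by cell type, preincubated 24 h at 37 °C. Compound added at time zero, then 48 h incubation (5% CO2, 100% humidity). Growth read by sulforhodamine B optical density, reported as growth percentage.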

[20] = test system: SR; experiment: Cytotoxicity against human SR cells after 48 hrs by sulforhodamine B assay; assay type: functional; outline: as §1
[21] = test system: HOP-92; experiment: Cytotoxicity against human HOP92 cells after 48 hrs by sulforhodamine B assay; assay type: functional; settings: HOP-92, 48 h; outline: as §1
[22] = test system: HCT-116; experiment: Antitumor activity against human HCT116 cells xenografted in nude mouse; assay type: functional, cell-based
[23] = test system: SF-268; experiment: Cytotoxicity against human SF268 cells after 48 hrs by sulforhodamine B assay; assay type: functional; outline: as §1
[24] = (§2) Cytotoxicity against human […] cells after 48 hrs by sulforhodamine B assay; assay type: functional; outline: as §1
[25] = test system: MCF7; experiment: Cytotoxicity against human MCF7 cells after 48 hrs by sulforhodamine B assay; assay type: functional; settings: for GI50: MCF7, 48 h; outline: as §1
[26] = (§3) Cytotoxicity against human Hs 578T cells after 48 hrs by sulforhodamine B assay; assay type: functional; outline: as §1
[27] = test system: NCI-H322M; experiment: Cytotoxicity against human NCI-H322M cells after 48 hrs by sulforhodamine B assay; assay type: functional; outline: as §1
[28] = test system: HCT-15; experiment: Cytotoxicity against human HCT15 cells after 48 hrs by sulforhodamine B assay; assay type: functional; settings: for GI50: HCT-15, 48 h; outline: as §1
[29] = test system: SNB-75; experiment: Cytotoxicity against human SNB75 cells after 48 hrs by sulforhodamine B assay; assay type: functional; outline: as §1
[30] = test system: BT-549; experiment: Cytotoxicity against human BT549 cells after 48 hrs by sulforhodamine B assay; assay type: functional; settings: for GI50: BT-549, 48 h; outline: as §1
[31] = test system: RPMI8266; experiment: as §2; assay type: functional; outline: as §1
[32] = test system: Hs-578T; experiment: as §3; assay type: functional; outline: as §1

Cyclin-dependent kinase 1/cyclin B1, sequence (P06493 whole entry): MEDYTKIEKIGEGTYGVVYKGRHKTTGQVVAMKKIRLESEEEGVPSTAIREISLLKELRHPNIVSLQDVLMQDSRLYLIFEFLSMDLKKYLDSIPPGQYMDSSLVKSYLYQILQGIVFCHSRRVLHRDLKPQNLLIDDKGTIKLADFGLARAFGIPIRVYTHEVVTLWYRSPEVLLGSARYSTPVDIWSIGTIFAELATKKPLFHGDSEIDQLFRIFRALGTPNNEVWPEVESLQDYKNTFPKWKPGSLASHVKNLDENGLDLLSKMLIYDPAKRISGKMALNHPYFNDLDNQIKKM
Cyclin-dependent kinase 1/cyclin B1, sequence (P14635 whole entry, further chain): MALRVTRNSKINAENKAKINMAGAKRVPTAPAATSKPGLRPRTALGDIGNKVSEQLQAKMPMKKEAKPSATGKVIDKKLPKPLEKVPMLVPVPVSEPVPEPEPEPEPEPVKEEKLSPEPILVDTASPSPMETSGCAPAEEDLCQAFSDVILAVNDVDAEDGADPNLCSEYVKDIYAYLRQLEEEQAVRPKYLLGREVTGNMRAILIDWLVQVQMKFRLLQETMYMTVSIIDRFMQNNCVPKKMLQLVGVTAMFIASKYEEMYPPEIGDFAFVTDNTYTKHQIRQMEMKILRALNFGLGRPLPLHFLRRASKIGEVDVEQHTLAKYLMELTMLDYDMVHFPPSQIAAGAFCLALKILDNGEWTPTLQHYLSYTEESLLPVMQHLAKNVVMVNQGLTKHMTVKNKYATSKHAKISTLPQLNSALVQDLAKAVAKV

- IC50 [1]: > 48 µM
- IC50 [2]: 14 µM
- IC50 [3]: > 120 µM
Structure (SMILES): Nc1nc(O)c(Cc2nn3c(Cc4ccccc4)nnc3s2)s1

- IC50 [1]: 2.1 µM
- IC50 [2]: 0.33 µM
- IC50 [3]: 6.5 µM
Structure (SMILES): Nc1ccc(-c2nn3c(COc4ccc(Cl)cc4)nnc3s2)cc1
- GI50 [4]: 10 µM
- pGI50 [5]: inactive
- pGI50 [6]: inactive
- GI50 [7]: 34.7 µM
- GI50 [8]: 7.24 µM
- pGI50 [9]: inactive
- GI50 [10]: 20.4 µM
- GI50 [11]: 34.7 µM
- GI50 [12]: 53.7 µM
- GI50 [13]: > 100 µM
- pGI50 [14]: inactive
- GI50 [15]: 49 µM
- pGI50 [16]: inactive
- pGI50 [17]: inactive
- GI50 [18]: 85.1 µM
- growth at 10 µM [19]: 128%
- GI50 [20]: 91.2 µM
- GI50 [21]: 97.7 µM
- Activity [22]: inactive
- GI50 ([23]; SF-268, 48 h): 46.8 µM
- GI50 [24]: 77.6 µM
- GI50 [25]: 40.7 µM
- GI50 [26]: 87.1 µM
- pGI50 [27]: inactive

- IC50 [1]: > 120 µM
- IC50 [2]: 0.57 µM
- IC50 [3]: > 120 µM
Structure (SMILES): Cc1nnc2sc(-c3ccc(N)cc3)nn12
- pGI50 [28]: inactive
- pGI50 [4]: inactive
- pGI50 [5]: inactive
- pGI50 [6]: inactive
- pGI50 [7]: inactive
- pGI50 [8]: inactive
- pGI50 [9]: inactive
- GI50 [10]: 87.1 µM
- pGI50 [12]: inactive
- GI50 [13]: > 100 µM
- pGI50 [14]: inactive
- pGI50 [15]: inactive
- pGI50 [16]: inactive
- GI50 ([29]; SNB-75, 48 h): 21.4 µM
- pGI50 [17]: inactive
- growth at 10 µM [19]: 119%
- pGI50 [20]: inactive
- GI50 [30]: > 100 µM
- pGI50 [23]: inactive
- pGI50 [31]: inactive
- pGI50 [25]: inactive
- GI50 [26]: 89.1 µM
- pGI50 [27]: inactive

- IC50 [1]: 14 µM
- IC50 [2]: 11 µM
- IC50 [3]: > 120 µM
Structure (SMILES): CCSc1nn2c(C)nnc2s1

- IC50 [2]: 0.4 µM
- IC50 [3]: 0.9 µM
Structure (SMILES): Sc1nn2c(COc3ccc(Cl)cc3)nnc2s1
- GI50 [4]: 97.7 µM
- pGI50 [5]: inactive
- pGI50 [6]: inactive
- pGI50 [7]: inactive
- GI50 [8]: 89.1 µM
- pGI50 [9]: inactive
- pGI50 [10]: inactive
- GI50 [11]: > 100 µM
- pGI50 [12]: inactive
- pGI50 [13]: inactive
- pGI50 [14]: inactive
- pGI50 [15]: inactive
- GI50 [16]: 81.3 µM
- pGI50 [29]: inactive
- pGI50 [17]: inactive
- pGI50 [18]: inactive
- growth at 10 µM [19]: 0%
- GI50 [20]: 95.5 µM
- GI50 [21]: 79.4 µM
- GI50 [30]: 79.4 µM
- pGI50 [23]: inactive
- pGI50 [31]: inactive
- pGI50 [25]: inactive
- GI50 [26]: 87.1 µM
- pGI50 [27]: inactive

- IC50 [1]: 3 µM
- IC50 [2]: 0.18 µM
- IC50 [3]: 0.91 µM
Structure (SMILES): Nc1nc(O)c(Cc2nn3c(COc4ccc(Cl)cc4)nnc3s2)s1
- GI50 [28]: 0.741 µM
- GI50 [5]: 31.6 µM
- GI50 [6]: 3.63 µM
- GI50 [7]: 39.8 µM
- GI50 [9]: 0.0537 µM
- pGI50 [10]: inactive
- GI50 [12]: 35.5 µM
- GI50 [13]: 7.41 µM
- pGI50 [14]: inactive
- pGI50 [15]: inactive
- pGI50 [16]: inactive
- pGI50 [29]: inactive
- GI50 [18]: 45.7 µM
- growth at 10 µM [19]: 0%
- GI50 [20]: 49 µM
- GI50 [21]: 97.7 µM
- pGI50 [30]: inactive
- Activity [22]: Active
- pGI50 [23]: inactive
- pGI50 [31]: inactive
- GI50 [25]: > 100 µM
- GI50 [26]: 31.6 µM
- GI50 [27]: 11.2 µM

- IC50 [1]: > 120 µM
- IC50 [2]: 16 µM
- IC50 [3]: > 48 µM
Structure (SMILES): Cc1nnc2sc(SCc3ccccc3)nn12

- IC50 [1]: 8 µM
- IC50 [2]: 0.82 µM
- IC50 [3]: 11 µM
Structure (SMILES): Clc1ccc(OCc2nnc3sc(SSc4nn5c(COc6ccc(Cl)cc6)nnc5s4)nn23)cc1
- GI50 [28]: 87.1 µM
- GI50 [4]: 75.9 µM
- GI50 [5]: 44.7 µM
- pGI50 [7]: inactive
- GI50 [8]: 87.1 µM
- GI50 [9]: 28.8 µM
- GI50 [10]: 66.1 µM
- pGI50 [11]: inactive
- pGI50 [12]: inactive
- pGI50 [13]: inactive
- GI50 ([14]; HCC 2998, 48 h): 16.2 µM
- GI50 [15]: 77.6 µM
- GI50 [16]: 35.5 µM
- pGI50 [29]: inactive
- GI50 ([17]; OVCAR-4, 48 h): 46.8 µM
- GI50 [18]: 72.4 µM
- growth at 10 µM [19]: 147%
- GI50 [20]: 14.1 µM
- GI50 [21]: 18.2 µM
- GI50 [30]: 47.9 µM
- Activity [22]: inactive
- pGI50 [23]: inactive
- GI50 [24]: 44.7 µM
- GI50 [25]: 44.7 µM
- pGI50 [32]: inactive

- IC50 [1]: 11 µM
- IC50 [2]: 23 µM
- IC50 [3]: 6.8 µM
Structure (SMILES): Cc1nnc2sc(SSc3nn4c(C)nnc4s3)nn12

- IC50 [1]: 37 µM
- IC50 [2]: > 28 µM
- IC50 [3]: > 120 µM
Structure (SMILES): Clc1ccc(OCc2nnc3sc(SCc4ccccc4)nn23)cc1

- IC50 [1]: 18 µM
- IC50 [2]: > 28 µM
- IC50 [3]: 25 µM
Structure (SMILES): c1ccc(CSc2nn3c(Cc4ccccc4)nnc3s2)cc1

- IC50 [1]: 14 µM
- IC50 [2]: > 28 µM
- IC50 [3]: > 120 µM
Structure (SMILES): Nc1ccc(-c2nn3c(Cc4ccccc4)nnc3s2)cc1
